Published values gathered from unrelated publications.
Lines come from different studies, so protocols differ.
Cell line: HepG2
Observed: cell growth or viability

CN1CCN(CCn2cccc2/C=N/NC(=O)Nc2cc3c(Nc4ccc(F)c(Cl)c4)ncnc3cc2O[C@H]2CCOC2)CC1  IC50 (MTT; 72 h): 0.15 µM
COc1ccc(NC(=O)c2c(Nc3ccccc3)sc(C#N)c2NC(=O)CNc2ccc(OC)c(OC)c2)cc1  viability (SRB; 10 µM, 48 h): 71.4%
O=C(CN1C(=O)/C(=C/c2ccc[nH]2)SC1=S)Nc1ccccc1  inhibition (MTT; 10 µM): 9.65%
CCn1cc(-c2nc(C)no2)c(=O)c2cc(F)c(N3CCN(C)CC3)cc21  EC50 (ATP luminescence; 48 h): > 40 µM
COc1ccc(NC(=O)c2c(Nc3ccccc3)sc(C(=O)NN=Cc3ccccc3)c2NC(C)=O)cc1  viability (SRB; 1 µM, 48 h): 72%
Clc1ccc(-c2nc3ccccc3n2Cc2ccccc2)cc1  IC50 (MTT): 47.2 µM
Cc1cc(=O)oc2ccc(-c3cc(-c4ccc(Cl)cc4)nc(N)n3)c(O)c12  inhibition (MTT; 8 µg/mL, 72 h): 39%
O=C(CN1C(=O)/C(=C/c2cccc([N+](=O)[O-])c2)SC1=S)Nc1ccccc1  inhibition (MTT; 10 µM): 24.2%
Cc1ccc2nc(-c3c(F)cccc3Cl)[nH]c2c1  IC50 (MTT; 48 h): > 100 µM
COc1cccc(NC(=O)CN2C(=O)/C(=C/c3ccco3)SC2=S)c1  inhibition (MTT; 10 µM): 5.43%
COc1ccc(NC(=O)c2c(Nc3ccccc3)sc(C#N)c2NC(=O)CNc2ccc(C)cc2)cc1  viability (SRB; 1 nM, 48 h): 98.1%
CCOC(=O)c1ccc(-n2c(N)c(C#N)c(CC#N)c(C#N)c2=O)cc1  viability (MTT; 1.56 µM, 24 h): 100%
CCOc1cc(-c2nc3ccccc3[nH]2)ccc1O  IC50 (MTT; 48 h): 42.5 µM
COc1ccc(NC(=O)c2c(Nc3ccccc3)sc(C(=O)NN=Cc3ccc(C)cc3)c2NC(C)=O)cc1  viability (SRB; 1 nM, 48 h): 100%
CCCC1CCN(c2cc3c(cc2F)c(=O)c(-c2nc(C)no2)cn3CC)CC1  EC50 (ATP luminescence; 48 h): > 40 µM
COc1ccc(NC(=O)c2c(Nc3ccccc3)sc(C#N)c2NC(=O)CNc2ccccc2)cc1  viability (SRB; 0.1 µM, 48 h): 82.4%
CCOC(=O)c1ccc(NC(=O)C2=C3C(=Nc4ccccc43)NC2=O)cc1  viability (MTT; 3.125 µM, 24 h): 100%
COc1ccc(NC(=O)c2c(Nc3ccccc3)sc(C#N)c2NC(=O)CNc2ccc(Cl)cc2)cc1  viability (SRB; 1 nM, 48 h): 99.1%
O=[N+]([O-])c1ccc(-c2nc3ccccc3n2Cc2ccccc2)cc1  IC50 (MTT): 7.8 µM
CCOC(=O)c1ccc(N2C(N)=C(C#N)C3(C(=O)Nc4ccccc43)C(C#N)=C2O)cc1 (centres unmarked)  viability (MTT; 100 µM, 24 h): 10.7%
COc1ccc(NC(=O)c2c(Nc3ccccc3)sc(C#N)c2NC(=O)CNc2ccc(Br)cc2)cc1  viability (SRB; 100 µM, 48 h): 39.7%
CCOC(=O)c1ccc(-n2c(C)cc(/C=C/c3ccc(OC)cc3)c(C#N)c2=O)cc1  viability (MTT; 6.25 µM, 24 h): 96%
Cc1cc(=O)oc2ccc(-c3cc(-c4ccccc4)nc(N)n3)c(O)c12  inhibition (MTT; 128 µg/mL, 72 h): 20%
